Measured values as given in the RNAGym collection of RNA variant scans (doi:10.1126/science.aae0568).
This sample holds only a part of the variants without activity.

B1: tRNA (parent)
chain: GUUCCGUUGGCGUAAUGGUAACGCGUCUCCCUCCUAAGGAGAAGACUGCGGGUUCGAGUCCCGUACGGAACG

Variants of: B1
Assay: yeast fitness relative to wild type (ratio to wild type); higher = fitter; tRNA-Arg(CCU), competitive growth, 37 C, YPD
Summary of the method: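 Amplicons of the tRNA-Arg(CCU) gene were sequenced, 100-nucleotide paired-end, from the start population and from each end population of a pooled yeast competition. The competition, in six parallel replicates, lasted 24 hours in YPD at 37°C. Fitness relative to wild type was calculated from changes in genotype frequencies. Genotypes had to have ≥ 100 starting reads, and estimates < 0.5 were set to 0.5.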

Point of comparison: GUUCCGUUAGUGUAAUGGUAACGCGUCUCCCUCCUAGGGAGAAGCCUGCGGGUUCGAGUCCCGUACGGAACG, yeast fitness 0.603. Against it:
- GUUCCGUUAGUGUAAUGGUAACGCGUCUCCCUCCUAAGGAGAAGACUGCGGGUUCGAGUCCCGUACGGAACG — higher, 0.928
- GUUCCGUUAGGGUAAUGGUAACGCGUCUCCCUCCUAAGGAGAAGACUGCGGGUUCGAGUCCCGUACGGAACG — lower, 0.583
- GUUCCGUUAGAGUAAUGGUAACGCGUCUCCCUCCUAAGGAGAAGACUGCGGGUUCGAGUCCCGUACGGAACG — higher, 0.604
- GUUCCGUUAGGGUAAUGGUAACGCGUCUCCCUUCUGAGGAGAAGACUGCGGGUUGGAGUCCCGUACGGAACG — lower, ≤ 0.5
- GUUCCGUUAGCGUAAUGGUAACGGGUCUCUCUCCUAAGGAGAAGACUGCGGGUUCGGGUCCCGUACGGAACG — lower, ≤ 0.5
- GUUCCGUUAGCGUAAUGGUAAGGCGUCUCCCUCCCAAGGAGAAGACUGGGGGUUCGAGUCCCGUACGCAACG — lower, ≤ 0.5
- GUUCCGUUAGAGUAAUGGUAACGCGUCUCCCUCCUAACGAGAAGACUGCGGGUUCGAAUGCCGUACGGAACG — lower, ≤ 0.5
- GUUCCGUUAGCGUAAUGGUAAGGCGUCUCCCUCCUAAGGAGAAGACUGCGGGUUCGAGUCCCGUCCGGAACG — higher, 0.679
- GUUCCGUUAGAGUAAUGGUAACGCGUCUCCCUCCUAAGGAGAAGACUGCGGGUUCGGGUCCCGUACGGAACG — lower, ≤ 0.5
- GUUCCGUUAGGGUAAUGGUAACGCGUCUCCCCCCUAAGGAGAAGACUGCGGGUUCGAGUCCCGUACGGCACG — lower, ≤ 0.5
- GUUCCGUUAGCGUAAUGGUAAAGCGUCUCCCUCCUAAGGAGAAGACUGCGGGAUCGGGUACCGUACGGAACG — lower, ≤ 0.5
- GUUCCGUUAGCGUAAUGGUAAGGCGUCUCCUUCCUAAGGAGAAGACUGCGGGUUCGAGUCACGUCAGGAACG — lower, ≤ 0.5
- GUUCCGUUAGCGUAAUGGUAACGAGUCUCCCUCCUAAGGAGAAGACUGCGGGUUCGAGACCCGUACAGAACG — lower, ≤ 0.5
- GUUCCGUUAGCGUAAUGGUAAUGCGUCUCCCUCCUAGGGAGAAGACUGCGGGUUCGAGUCCCGUACGGAACG — lower, ≤ 0.5
- GUUCCGUUAGCGUAAUGGUAAUGCGUCUCCCUCCUAAGGAGAAGACUGCGGGUUCGAGUCUCGUACGGACCG — lower, ≤ 0.5
- GUUCCGUUAGCGUAAUGGUAAAGCGACUCCCUCCUAAGGAGAAGACUGCGGCUUCGAGUCCCGUACAGAACG — lower, ≤ 0.5
- GUUCCGUUAGCGUAAUGGUAAUGCGUCCCCCUCCUAAGGAGAAAACUGCGCGUUCGACUCCCGUACGGAACG — lower, ≤ 0.5
- GUUCCGUUAGUGUAAUGGUAACGCGUCUCCCUCCUAAGGAGAAGAGUGCGGGUUCGAGUCCUGUAUGGAACG — lower, ≤ 0.5
- GUUCCGUUAGGGUAAUGGUAACGGGUCUCCCACCUAAGGAGAAGACUGCGGGUUCGAGUCCCGUACGGAACG — lower, ≤ 0.5
- GUUCCGUUAGCGUAAUGGUAAGGCGUCUCCUUCCUAAGGAGAAGACUGCGGGUUCGAGUCCCGUACGGAACG — higher, 0.683
- GUUCCGUUAGCGUAAUGGUAAUGCGUCUCCCUCCUAAGGAGAGGACUGCGGGUUCGAGUCCCGAACGGAACG — lower, ≤ 0.5
- GUUCCGUUAGGGCAAUGGUAACGCGUAUUCCUCCUAAGGAGAAGACUGCGGGUUCGAGUCCAGUACGGAACG — lower, ≤ 0.5
- GUUCCGUUAGGGUAAUGGUAACGCGUCUCCCUCCUAAGGUGAAGACUGCGGGUUCAAGUCCCGUACGGAACG — lower, ≤ 0.5
- GUUCCGUUAGCGUAAUGGUAAGGCGUCUCCCUCCUAAGGAGAAGACUGCGGGUUCGAGUCCCGUACAGAACG — higher, 0.648
- GUUCCGUUAGGGGAAUGGUAACCCGUCUCCCUCUUAAGGAGAAGACUGCGGGUUCGAGCCCCGUAUGGAACG — lower, 0.574
- GUUCCGUUAGGGCAAUGGUAACGCGUAUUCCUCCUAAGGAGAAGACUGCGGGUUCGAGUCCCGUACGGAACG — lower, ≤ 0.5
- GUUCCGUUAGAGUCAAGGUAACGCGUCUCCAUCCUAAGGAGAAGACUGCGGGUUCGAGUCUCGUACGGAACG — lower, ≤ 0.5
- GUUCCGUUAGGGGAAUGGUAACCCGUCUCCCUCUUAAGGAGAAGACUGUGGGUUCGAGCCCCGUAUGGAACG — lower, ≤ 0.5
- GUUCCGUUAGCGUAAUGGUAAAGCGUCUCCCUCCUAAGGAGAAGACUGCGGGUUCGAGUCCCGUGCGGAACG — higher, 0.617
- GUUCCGUUAGCGUAAUGGUAACGGGUCUCCCUCCUAAGGCGAAGACUGCGGGUUCGAGUCCCGUACGAAACG — lower, ≤ 0.5
- GUUCCGUUAGCGUAAUGGUAACGCGUCUCCCUCCUAAGGAGAAGACUGCGGGUUCGAGUCCCGUACGGCCCG — higher, 1.04
- GUUCCGUUAGUGUAAUGGUAACGCGUCUCCCUCCUAAGGAGUAGACCGCGAGUUCGAGUCCCGUACGGACCG — lower, ≤ 0.5
- GUUCCGUUAGAGUAAUGGUAACGCGUCUCCCUCGUGAGGAGAAGACUGCGGGUUCGAGUCCCGUCCGGAACG — lower, ≤ 0.5
- GUUCCGUUAGCGUAAUGGUAACGGGUCUCCCUCCUAGGGAGAAGACUGCGGGUUCGAGACCCGUACAGAACG — lower, ≤ 0.5
- GUUCCGUUAGGGUAAUGGUAACGCGUCUCCCUCCUAAGGAGAAGACUGCGGGUUCGAGUCCCGUACGAAACG — lower, ≤ 0.5
- GUUCCGUUAGGGUAAUGGCAACGCGUCUCCCUCCUAAGGAGAAGACUGCGGGUUCGAGUCCCGUACGGAACG — lower, 0.536
